Test results as given in ChEMBL document CHEMBL3351261, “Induction of intrinsic apoptosis pathway in colon cancer HCT-116 cells by novel 2-substituted-5,6,7,8-tetrahydronaphthalene derivatives” (Eur J Med Chem, 2014).
≈ marks a conversion by molar mass, not a printed value. Calls of active or inactive are those of the source. The rule behind the calls is not given here.

Assays:
HCT-116 [1] = experiment: Induction of apoptosis in human HCT116 cells assessed as increase in total caspase level relative to control; format: functional, cell-based
Method in brief: (§1)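 HCT-116 cells, treated or untreated, were lysed (pH 7.4) and cleared at 14,000× g, 15 min, 4 °C. Kit-based read-outs: total caspases via Red-VAD-FMK fluorescence (Ex 540/Em 570 nm); caspase-3 colorimetric at 405 nm; caspase-9 via LEHD-pNA cleavage, pNA at 405 nm. Results are fold over untreated cells.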

HCT-116 [2] = experiment: Induction of apoptosis in human HCT116 cells assessed as cytochrome C accumulation by immunoblotting analysis; format: functional, cell-based
Method in brief: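 HCT-116 cells were lysed in ice-cold buffer (pH 7.4) with NP40, Triton X-100 and protease/phosphatase inhibitors, then cleared at 14,000× g for 15 min at 4 °C; protein was measured by BCA. Soluble protein (20 µg) was dot-blotted on nitrocellulose and probed for cytochrome c, detected with HRP anti-goat antibody and OPD. Dot colour intensity is given as mean % of three replicates.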

HCT-116 [3] = experiment: Induction of necrosis in human HCT116 cells at IC50 by acridine orange/ethidium bromide staining-based fluorescence microscopy; format: functional
Method in brief: (§2)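 Treated and untreated HCT-116 cells were stained with acridine orange/ethidium bromide (each 100 µg/ml mix in PBS) and examined under fluorescence microscopy, blinded. Cells with yellow condensed or fragmented nuclei were counted as apoptotic; bright orange chromatin in round nuclei was counted as necrotic. Each is reported as % of the dead-cell population.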

HeLa = experiment: Cytotoxicity against human HeLa cells after 48 hrs by MTT method; format: functional, cell-based
HCT-116 [4] = experiment: Induction of DNA fragmentation in human HCT116 cells at IC50 after 30 mins relative to control; format: functional
Method in brief: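 HCT-116 cells, treated or untreated, were resuspended in TE buffer (10 mM Tris, 1 mM EDTA, pH 8.0) and lysed 30 min in 5 mM Tris, 20 mM EDTA, 0.5% Triton X-100, pH 8.0. Fragmented DNA (supernatant) was separated from intact chromatin (pellet) by centrifugation and quantified with diphenylamine reagent. % fragmentation = supernatant DNA / pellet DNA; three measurements, mean ± SD.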

MCF7 = experiment: Cytotoxicity against human MCF7 cells after 48 hrs by MTT method; format: functional, cell-based; conditions: MCF7, 48 h
HepG2 = experiment: Cytotoxicity against human HepG2 cells after 48 hrs by MTT method; format: functional, cell-based; conditions: HepG2, 48 h
HCT-116 [5] = experiment: Induction of apoptosis in human HCT116 cells at IC50 by acridine orange/ethidium bromide staining-based fluorescence microscopy; format: functional; method in brief: as §2
[6] = Cytotoxicity against human HCT116 cells after 48 hrs by MTT method; format: functional, cell-based; conditions: HCT-116, 48 h
HCT-116 [7] = experiment: Induction of apoptosis in human HCT116 cells assessed as increase in caspase-3 level relative to control; format: functional, cell-based; method in brief: as §1
HCT-116 [8] = experiment: Induction of apoptosis in human HCT116 cells assessed as increase in caspase-9 level relative to control; format: functional, cell-based; method in brief: as §1
HCT-116 [9] = experiment: Induction of apoptosis in human HCT116 cells assessed as reduction of mitochondrial membrane potential after 2 hrs by JC-1 staining-based fluorescence assay; format: functional, cell-based
Method in brief: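 HCT-116 cells in 96-well plates were preloaded with 10 µg/ml JC-1 in HBSS for 30 min at 37 °C, then incubated with or without compound for 2 h at 37 °C. The 590/527 nm emission ratio was read at zero time and at 2 h and expressed as % of the zero-time reading. CCCP served as positive control; mean of three readings ± SD.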

O=C(/C=C\Nc1ccc([N+](=O)[O-])cc1)c1ccc2c(c1)CCCC2
Activity (HCT-116 [1]): Active | Activity (HCT-116 [2]): Active | Activity (HCT-116 [3]): 0% | IC50 (HeLa): 48.4 µg/mL (≈ 150 µM) | Activity (HCT-116 [4]): Active | IC50 (MCF7): 28.5 µg/mL (≈ 88.4 µM) | IC50 (HepG2): 27.4 µg/mL (≈ 85 µM) | Activity (HCT-116 [5]): 77% | IC50 [6]: 6.8 µg/mL (≈ 21.1 µM)

O=C(Nc1ccc(-c2ccc3c(c2)CCCC3)oc1=O)c1ccccc1
Activity (HCT-116 [1]): Active | Activity (HCT-116 [2]): Active | IC50 (HeLa): 38.3 µg/mL (≈ 111 µM) | IC50 (MCF7): 27.5 µg/mL (≈ 79.6 µM) | IC50 (HepG2): 29.3 µg/mL (≈ 84.8 µM) | IC50 [6]: 47.7 µg/mL (≈ 138 µM)

O=C(/C=C/N1CCCCC1)c1ccc2c(c1)CCCC2
IC50 (HeLa): 35.6 µg/mL (≈ 132 µM) | IC50 (MCF7): 41.1 µg/mL (≈ 153 µM) | IC50 (HepG2): 39.1 µg/mL (≈ 145 µM) | IC50 [6]: 35.4 µg/mL (≈ 131 µM)

CC(=O)Nc1ccc(-c2ccc3c(c2)CCCC3)oc1=O
Activity (HCT-116 [7]): inactive | Activity (HCT-116 [3]): 0% | IC50 (HeLa): 30.4 µg/mL (≈ 107 µM) | Activity (HCT-116 [4]): Active | IC50 (MCF7): 20.9 µg/mL (≈ 73.8 µM) | IC50 (HepG2): 45.3 µg/mL (≈ 160 µM) | Activity (HCT-116 [5]): 77% | Activity (HCT-116 [8]): Active | IC50 [6]: 8.4 µg/mL (≈ 29.6 µM)

COc1ccc(N/C=C\C(=O)c2ccc3c(c2)CCCC3)cc1
IC50 (HeLa): 46.1 µg/mL (≈ 150 µM) | IC50 (MCF7): 43.1 µg/mL (≈ 140 µM) | IC50 (HepG2): 31.8 µg/mL (≈ 103 µM) | IC50 [6]: 31.8 µg/mL (≈ 103 µM)

O=C(/C=C\Nc1ccc(Cl)cc1)c1ccc2c(c1)CCCC2
Activity (HCT-116 [3]): 0% | IC50 (HeLa): 19.9 µg/mL (≈ 63.8 µM) | Activity (HCT-116 [9]): inactive | Activity (HCT-116 [4]): Active | IC50 (MCF7): 28.7 µg/mL (≈ 92 µM) | IC50 (HepG2): 30.3 µg/mL (≈ 97.2 µM) | Activity (HCT-116 [5]): 77% | IC50 [6]: 7.9 µg/mL (≈ 25.3 µM)

O=C(/C=C\Nc1ccccc1)c1ccc2c(c1)CCCC2
IC50 (HeLa): 30.6 µg/mL (≈ 110 µM) | IC50 (MCF7): 32.2 µg/mL (≈ 116 µM) | IC50 (HepG2): 19.9 µg/mL (≈ 71.7 µM) | IC50 [6]: 41.6 µg/mL (≈ 150 µM)

O=C(/C=C/N1CCOCC1)c1ccc2c(c1)CCCC2
Activity (HCT-116 [3]): 0% | IC50 (HeLa): 41.2 µg/mL (≈ 152 µM) | Activity (HCT-116 [9]): inactive | Activity (HCT-116 [4]): Active | IC50 (MCF7): 38.6 µg/mL (≈ 142 µM) | IC50 (HepG2): 18.2 µg/mL (≈ 67.1 µM) | Activity (HCT-116 [5]): 77% | IC50 [6]: 7.2 µg/mL (≈ 26.5 µM)

O=C(c1ccc2c(c1)CCCC2)c1coc2ccc(O)cc12
Activity (HCT-116 [3]): 0% | IC50 (HeLa): 41.6 µg/mL (≈ 142 µM) | Activity (HCT-116 [9]): inactive | Activity (HCT-116 [4]): Active | IC50 (MCF7): 40.3 µg/mL (≈ 138 µM) | IC50 (HepG2): 39.2 µg/mL (≈ 134 µM) | Activity (HCT-116 [5]): 77% | IC50 [6]: 9.5 µg/mL (≈ 32.5 µM)

O=C(c1ccc2c(c1)CCCC2)c1coc2c1cc(O)c1ccccc12
IC50 (HeLa): 40.5 µg/mL (≈ 118 µM) | IC50 (MCF7): 48.7 µg/mL (≈ 142 µM) | IC50 (HepG2): 31.7 µg/mL (≈ 92.6 µM) | IC50 [6]: 36.2 µg/mL (≈ 106 µM)

c1ccc(-c2cc3nccc(-c4ccc5c(c4)CCCC5)n3n2)cc1
IC50 (HeLa): 36.2 µg/mL (≈ 111 µM) | IC50 (MCF7): 19.9 µg/mL (≈ 61.2 µM) | IC50 (HepG2): 37.6 µg/mL (≈ 116 µM) | IC50 [6]: 26.7 µg/mL (≈ 82 µM)

O=c1[nH]c(=O)c2c(-c3ccc4c(c3)CCCC4)ccnc2[nH]1
IC50 (HeLa): 29.1 µg/mL (≈ 99.2 µM) | IC50 (MCF7): 24.4 µg/mL (≈ 83.2 µM) | IC50 (HepG2): 39.9 µg/mL (≈ 136 µM) | IC50 [6]: 18.6 µg/mL (≈ 63.4 µM)

CC(=O)O[C@H]1C(=O)[C@@]2(C)[C@H]([C@H](OC(=O)c3ccccc3)[C@]3(O)C[C@H](OC(=O)[C@H](O)[C@@H](NC(=O)c4ccccc4)c4ccccc4)C(C)=C1C3(C)C)[C@]1(OC(C)=O)CO[C@@H]1C[C@@H]2O [PACLITAXEL]
IC50 (HeLa): 0.47 µg/mL (≈ 0.55 µM) | Activity (HCT-116 [4]): 44% | IC50 (MCF7): 0.61 µg/mL (≈ 0.714 µM) | IC50 (HepG2): 0.59 µg/mL (≈ 0.691 µM) | IC50 [6]: 0.38 µg/mL (≈ 0.445 µM)

O=c1[nH]c(=S)[nH]c2nccc(-c3ccc4c(c3)CCCC4)c12
Activity (HCT-116 [7]): Active | Activity (HCT-116 [1]): Active | Activity (HCT-116 [2]): Active | Activity (HCT-116 [3]): 0% | IC50 (HeLa): 25.3 µg/mL (≈ 81.8 µM) | Activity (HCT-116 [9]): Active | Activity (HCT-116 [4]): Active | IC50 (MCF7): 18.2 µg/mL (≈ 58.8 µM) | IC50 (HepG2): 27 µg/mL (≈ 87.3 µM) | Activity (HCT-116 [5]): 77% | Activity (HCT-116 [8]): Active | IC50 [6]: 0.49 µg/mL (≈ 1.58 µM)

CN(C)/C=C/C(=O)c1ccc2c(c1)CCCC2
IC50 (HeLa): 33.4 µg/mL (≈ 146 µM) | IC50 (MCF7): 29.3 µg/mL (≈ 128 µM) | IC50 (HepG2): 22.3 µg/mL (≈ 97.2 µM) | IC50 [6]: 18.9 µg/mL (≈ 82.4 µM)

c1cc(-c2ccc3c(c2)CCCC3)n2ncnc2n1
Activity (HCT-116 [7]): Active | Activity (HCT-116 [1]): Active | Activity (HCT-116 [2]): Active | Activity (HCT-116 [3]): 0% | IC50 (HeLa): 21.8 µg/mL (≈ 87.1 µM) | Activity (HCT-116 [9]): Active | Activity (HCT-116 [4]): Active | IC50 (MCF7): 48.2 µg/mL (≈ 193 µM) | IC50 (HepG2): 15.9 µg/mL (≈ 63.5 µM) | Activity (HCT-116 [5]): 77% | Activity (HCT-116 [8]): inactive | IC50 [6]: 2.1 µg/mL (≈ 8.39 µM)

Cc1ccc(N/C=C\C(=O)c2ccc3c(c2)CCCC3)cc1
IC50 (HeLa): 28.7 µg/mL (≈ 98.5 µM) | IC50 (MCF7): 43.6 µg/mL (≈ 150 µM) | IC50 (HepG2): 42.7 µg/mL (≈ 147 µM) | IC50 [6]: 42.1 µg/mL (≈ 144 µM)
